The nature of series [1]: Metabolic stability in human liver microsomes assessed as compound remaining at 3 uM after 10 mins by HPLC/UV/MS analysis. The format is ADME, Microsome. The conditions noted are these: read-out: Stability.
Series [2] in a line: Metabolic stability in rat liver microsomes assessed as compound remaining at 3 uM after 10 mins by HPLC/UV/MS analysis. Type of series: ADME, Microsome. To be noted: read-out: Stability. The essentials:
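Pooled human or rat liver microsomes (1 mg/mL protein) with 3 μM compound and 1.3 mM NADPH in 100 mM sodium phosphate pH 7.4 at 37 °C; final 0.015% DMSO, 0.985% acetonitrile; stopped at 0 and 10 min, percent remaining by LC/MS/MS.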
In general terms: Liver microsomes are a subcellular fraction often used to study metabolism.

The nature of series [3]: AUC in Sprague-Dawley rat at 10 mg/kg, po dosed as aqueous suspension of 1% polysorbate 80 in 0.5% methylcellulose after 0.25 to 24 hrs by LC/MS/MS analysis. Type of series: ADME, organism-based. On the set-up: time upper 24 hr, time lower 0.25 hr, dose 10 mg/kg, route oral. The conditions noted are these: in vivo.
A short description of series [4]: Oral bioavailability in Sprague-Dawley rat at 10 mg/kg dosed as aqueous suspension of 1% polysorbate 80 in 0.5% methylcellulose after 0.25 to 24 hrs by LC/MS/MS analysis. The format is ADME, organism-based. To be noted: in vivo.
Series [5] is described as follows: Cmax in Sprague-Dawley rat at 10 mg/kg, po dosed as aqueous suspension of Labrafil M 1944CS/DMAC/polysorbate 80, 85:10:5 (v/v) after 2 to 4 hrs by LC/MS/MS analysis. The format is ADME, organism-based. On the set-up: dose 10 mg/kg, route oral. To be noted: in vivo.
A short description of series [6]: Dissociation constant, pKa by spectrophotometric titration method. Type of series: physicochemical. The method in brief: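 Spectrophotometric titration over pH 2–11 in varying acetonitrile/water mixtures, extrapolated to 0% cosolvent.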
The test system of series [7] is Liver microsomes. The series is described as follows: Metabolic stability in NADPH-fortified human liver microsomes assessed as pyrazinone oxidation metabolite formation at 10 uM after 30 mins by HPLC/UV/MS analysis. Type of series: ADME, Microsome. The conditions noted are these: 0.5 h. The method in brief:
(§1)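 Pooled rat or human liver microsomes 1 mg/mL, 10 μM substrate, 100 mM potassium phosphate pH 7.4, 37 °C, started with NADPH-regenerating system (1.3 mM NADP+, 3.3 mM glucose-6-phosphate, 3.3 mM MgCl2, 0.5 U/mL G6PDH); GSH 5 mM in trapping runs. Sampled 0 and 30 min, acetonitrile quench; abundance as UV peak area (330–340 nm) fraction of all drug-related components by HPLC/UV/MS.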

For series [8], the system named is Liver microsomes. The series is described as follows: Metabolic stability in NADPH-fortified rat liver microsomes assessed as pyrazinone oxidation metabolite formation at 10 uM after 30 mins by HPLC/UV/MS analysis. Type of series: ADME, Microsome. To be noted: 0.5 h. The essentials:
as §1

The nature of series [9]: Fraction unbound in human serum after 3 to 7 hrs by equilibrium dialysis. The format is ADME, cell-free. The essentials:
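Human serum spiked with compound, equilibrium-dialysed against isotonic phosphate buffer for 3 or 7 h (depending on system) at 37 °C; both sides measured by LC/MS/MS, unbound fraction as buffer/serum concentration ratio.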

Series [10] is described as follows: Drug metabolism in bile duct cannulated Sprague-Dawley rat assessed as GSH adduct formation in urine at 20 mg/kg, po after 24 hrs by HPLC/UV/MS analysis. Type of series: ADME, organism-based. On the set-up: dose 20 mg/kg, route oral. The conditions noted are these: in vivo. The essentials:
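Male Sprague–Dawley bile duct cannulated rats (n = 3) dosed orally at 20 mg/kg in PEG/ethanol 90:10; vehicle-dosed controls (n = 3). Bile and urine pooled over 0–24 h, acetonitrile-precipitated and profiled by HPLC/UV/MS (Hydro-RP column, PDA 200–550 nm, positive-ion full and data-dependent scans).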

The target of series [11] is T1, Corticotropin-releasing factor receptor 1 (Homo sapiens) (UniProt P34998).
T1 sequence (whole entry): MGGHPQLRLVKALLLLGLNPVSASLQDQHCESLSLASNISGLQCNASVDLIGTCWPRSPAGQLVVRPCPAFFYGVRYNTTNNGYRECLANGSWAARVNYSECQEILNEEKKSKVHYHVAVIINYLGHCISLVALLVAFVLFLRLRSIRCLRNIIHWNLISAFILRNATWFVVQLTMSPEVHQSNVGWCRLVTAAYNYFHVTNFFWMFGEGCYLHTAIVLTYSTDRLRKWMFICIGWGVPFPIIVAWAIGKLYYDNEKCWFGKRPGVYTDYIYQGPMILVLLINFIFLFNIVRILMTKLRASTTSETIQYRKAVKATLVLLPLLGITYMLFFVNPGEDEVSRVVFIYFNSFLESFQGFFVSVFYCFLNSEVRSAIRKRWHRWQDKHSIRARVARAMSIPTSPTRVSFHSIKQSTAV
Put plainly: (§2) Antagonist activity at CRF1 receptor in human Y79 cells assessed as inhibition of CRF-stimulated cAMP production after 30 mins by HTRF analysis. The format is functional, cell-based.

The target of series [12] is T2, Corticotropin-releasing factor receptor 1 (Homo sapiens, UniProt P34998).
T2 sequence (P34998 whole entry): T1 sequence (whole entry)
The series is described as §2. Type of series: functional, cell-based.

For series [13], the system named is Rattus norvegicus. Put plainly: Total plasma concentration in Sprague-Dawley rat at 0.56 mg/kg, po after 1 to 3 hrs by LC/MS/MS analysis. Type of series: ADME, organism-based. On the set-up: dose 0.56 mg/kg, route oral. The conditions noted are these: in vivo.
In series [14] the test system is Rattus norvegicus. The series is described as follows: Total plasma concentration in Sprague-Dawley rat at 1 mg/kg, po after 1 to 3 hrs by LC/MS/MS analysis. On the set-up: dose 1 mg/kg, route oral. The format is ADME, organism-based. The conditions noted are these: in vivo.
The test system of series [15] is Rattus norvegicus. The series is described as follows: Total plasma concentration in Sprague-Dawley rat at 1.8 mg/kg, po after 1 to 3 hrs by LC/MS/MS analysis. The format is ADME, organism-based. On the set-up: dose 1.8 mg/kg, route oral. To be noted: in vivo.
Series [16] concerns Rattus norvegicus. The series is described as follows: Plasma free concentration in Sprague-Dawley rat at 3 mg/kg, po after 1 to 3 hrs by LC/MS/MS analysis. On the set-up: dose 3 mg/kg, route oral. Type of series: ADME, organism-based. The conditions noted are these: in vivo.
Series [17] deals with Rattus norvegicus. Put plainly: Ex vivo receptor occupancy of CRF1 receptor in Sprague-Dawley rat brain parietal assessed as inhibition of [125I]sauvagine binding at 1.8 mg/kg, po after 90 mins by autoradiography. The format is functional. The conditions noted are these: 1.5 h.
A short description of series [18]: Half life in Beagle dog at 2 mg/kg, iv by LC/MS/MS analysis. To be noted: in vivo. On the set-up: dose 2 mg/kg, route intravenous. The format is ADME, organism-based, Canis lupus familiaris. The method in brief: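 Male beagle dogs (n = 4), 2 mg/kg iv in propylene glycol:ethanol 90:10 (v/v), 1 mL/kg infused over 5 min at 0.2 mL/kg/min; femoral vein blood at 0.17–24 h; plasma frozen at –20 °C, analysed by LC/MS/MS.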

The nature of series [19]: Cmax in Beagle dog at 2 mg/kg, po dosed as aqueous suspension of 1% polysorbate 80 in 0.5% methylcellulose after 2 to 4 hrs by LC/MS/MS analysis. On the set-up: dose 2 mg/kg, route oral. The conditions noted are these: in vivo. Type of series: ADME, organism-based, Canis lupus familiaris.
Series [20] in a line: AUC in Beagle dog at 3 mg/kg, po dosed as aqueous suspension of Labrafil M 1944CS/DMAC/polysorbate 80, 85:10:5 (v/v) after 0.25 to 24 hrs by LC/MS/MS analysis. To be noted: plasma. The format is ADME, organism-based, Canis lupus familiaris. On the set-up: time upper 24 hr, time lower 0.25 hr, dose 3 mg/kg, route oral. The essentials: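 Oral solution dosing at 3 mg/kg in Labrafil M 1944CS/DMAC/polysorbate 80, 85:10:5 (v/v), at 1 mL/kg, in fasted male beagle dogs (n = 2). Samples were acetonitrile-precipitated with internal standard and measured by LC/MS/MS using selected reaction monitoring in positive ion mode.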

A short description of series [21]: Cmax in Beagle dog at 3 mg/kg, po dosed as aqueous suspension of Labrafil M 1944CS/DMAC/polysorbate 80, 85:10:5 (v/v) after 2 to 4 hrs by LC/MS/MS analysis. Type of series: ADME, organism-based, Canis lupus familiaris. On the set-up: dose 3 mg/kg, route oral. The conditions noted are these: in vivo. The essentials: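 Fasted male beagle dogs dosed orally at 1 mL/kg: 2 mg/kg as 0.2% polysorbate 80 in 0.5% methylcellulose suspension (n = 4) or 3 mg/kg in Labrafil M 1944CS/DMAC/polysorbate 80 85:10:5 (n = 2). Femoral vein blood 0.25–24 h; plasma by LC/MS/MS.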

Series [22] concerns Rattus norvegicus. The series is described as follows: Toxicity in Sprague-Dawley rat at 175 mg/kg after 2 weeks. The format is organism-based. On the set-up: dose 175 mg/kg. The conditions noted are these: in vivo, 336 h.

Structures are written as SMILES.

As for `COC[C@H](C1CC1)n1cc(C#N)nc(Nc2cc(C)c(OC(F)F)nc2C)c1=O`, the remaining at 10 min, 3 µM in [1] was 74%; in [2], 70%. In addition, the values for the AUC in series [3] and in series [20] were 4.1 µM·h and 17 µM·h, respectively. Further, in [4], the bioavailability came out at 31%. In addition, the highest concentration (Cmax) in series [5] turned out to be 1600 nM; in [19], 880 nM; in [21], 1400 nM. In addition, in series [6], the pKa was below 2. Besides, the Activity in the series on Liver microsomes [7] was below 1%; in the series on Liver microsomes [8], below 1%; in series [10], 0.1%; with Rattus norvegicus [22], “Non-toxic”. This molecule also registered a fraction unbound in series [9] of 0.035. Moreover, the inhibition result in series [11] is “Dose-dependent effect”. Moreover, the IC50 in series [12] worked out at 1.9 nM. Further, the concentration in the series on Rattus norvegicus [13] turned out to be 24 nM; in the series on Rattus norvegicus [14], 45 nM; with Rattus norvegicus [15], 83 nM. In addition, in the series on Rattus norvegicus [16], the “Cp(f)” value came to 5 nM. In addition, the inhibition in vivo at 1.8 mg/kg in the series on Rattus norvegicus [17] worked out at 71%. For the same molecule, the half-life in [18] was 30 h.

What is called AUC is the area under the concentration-time curve, a measure of exposure. Read a low AUC as low exposure. As a reminder, the bioavailability is dose-corrected exposure relative to a reference, in per cent. As a reminder, the Cmax is the highest concentration seen after dosing. In general, pKa refers to the negative logarithm of the acid dissociation constant. One may read the fraction unbound as the share of the substance not bound to proteins or other matrix. Read a high fraction unbound as weak binding. By IC50 is commonly meant the concentration that gives 50% inhibition. As a reminder, the inhibition in vivo is the drop in the measured response relative to a control, in per cent. For orientation: half-life means the time in which the quantity being followed falls by half.

The values above are taken from ChEMBL document CHEMBL1154735, “A strategy to minimize reactive metabolite formation: discovery of (S)-4-(1-cyclopropyl-2-methoxyethyl)-6-[6-(difluoromethoxy)-2,5-dimethylpyridin-3-ylamino]-5-oxo-4,5-dihydropyrazine-2-carbonitrile as a potent, orally bioavailable corticotropin-releasing factor-1 receptor antagonist” (J Med Chem, 2009).
